DSG3 Ab inh: human desmoglein-3 autoantibody binding inhibition. DSG3-coupled beads, scFv-anti-DSG3-GFP binding, flow cytometry; hits give low values. binding (percent of control), % at 10 µM. AID 588358. actives 0.48% (n = 310,000). P32926;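 active = binding more than 3 SD below its plate's average and above zero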;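 also: hits lower antibody fragment binding to DSG3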
CHT inh: inhibitors of human choline transporter CHT; Q9GZV3; CHT-expressing cells, membrane potential dye, choline response; hits give low values; B-score at 10 µM; actives 0.86% (n = 310,000); AID 488975;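 active = B-score over 3 SD under the library average, and starting fluorescence ratio not unusually high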;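 also: choline stimulus applied at its EC90 after an EC20 pre-addition; B-score computed on integrated fluorescence ratio after choline addition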
GPR7 antag: human neuropeptides B/W receptor 1 antagonism; GPR7-expressing cells, fluorescence antagonist assay; AID 1861; inhibition, % at 4.4 µM; actives 1.1% (n = 290,000); P48145; in the data active = inhibition above about 16%, passing the limit was not always enough;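 also: cells stimulated with the agonist NPW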
p-CIP stab down: compounds decreasing mouse p/CIP protein stability; decrease of EGFP signal, % at 10 µM; actives 0.01% (n = 290,000); Q05BA5; F442A p/CIP-EGFP cells, EGFP fluorescence, 16 h;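 active = EGFP signal decrease of at least 30% at 10 µM or well 3 SD below plate mean, unless failing retest; inactive = the rest, including hits failing retest or dose response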
CHT PAM: allosteric activators of human choline transporter CHT. Q9GZV3. CHT-expressing cells, membrane potential dye, choline EC20; hits give high values; LV-AA mutant CHT in HEK293 cells. B-score at 10 µM. actives 0.49% (n = 310,000);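 active = initial fluorescence not abnormally high and integrated response B-score, plate-corrected, over 3 SD above library mean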
T cell modulator: T cell immune modulation candidate; actives 0.068% (n = 330,000); AID 2052; 2C CD8+ T cell-vesicle binding, flow cytometry; hits give low values; response (vesicle binding), % at 7 µM;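 active = response, share of CD8 T cells binding vesicles, and their 90th percentile fluorescence all below set limits, cut at about 80% in these data, passing the limit was not always enough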;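 also: values below 100% mean blocked vesicle binding to the CD8+ T cells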
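Incubation: binding step 1.5 h, 37 °C, antibody labelling 20 min, ice; system: murine 2C transgenic CD8+ T lymphocytes; technique: cytometric PE anti-B7-1 and Alexa647 anti-CD8 signals after 1% paraformaldehyde fixation; also added: QL9-charged Drosophila Ld/ICAM-1/B7-1 vesicles; control set: naked versus QL9-loaded vesicles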
CHT act confirm: confirmation of human choline transporter (CHT) activators; activation, % at 10 µM; shares compounds with CHT PAM; CHT-expressing cells, membrane potential dye fluorescence (FDSS); % of choline EC20–EC90 response window; HEK293 expressing CHT LV-AA mutant; choline added at its EC20; AID 504833; actives 91% (n = 2,500);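 active = primary screen active, with duplicate mean activation above negative control mean plus 3 SD, cut at about 11% in these data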
HEK293 MP dye: CHT activator counter-screen hit in parental HEK293 cells. shares compounds with CHT PAM. ratio readout change at 10 µM, hits read low. AID 623908. actives 62% (n = 2,500). membrane potential dye fluorescence (FDSS); measured after EC20 choline addition;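 active = duplicate-averaged ratio beyond 3 SD from buffer wells, up or down, though filed actives are nearly all decreases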
A number is an active result. Most compounds without a hit are left out; they make up all but 2.3% or so of the library.

Screening O=C(c1ccccc1F)N(Cc1ccc2c(c1)OCO2)Cc1cc2cc3c(cc2n2nnnc12)OCO3 returned DSG3 Ab inh inactive, CHT inh inactive, GPR7 antag inactive, p-CIP stab down inactive, CHT PAM inactive, T cell modulator inactive, CHT act confirm 15 and HEK293 MP dye inactive.
CCCN(CC(=O)Nc1ccccc1C)C(=O)c1ccc(C)c(S(=O)(=O)N2CCCCC2)c1 was read as DSG3 Ab inh inactive, CHT inh inactive, CHT PAM inactive, T cell modulator inactive, CHT act confirm 14 and HEK293 MP dye inactive.
Cc1cccc(NC(=O)CN2CCN(C(=O)CN3C(=O)NC4(CCCCC4C)C3=O)CC2)c1C (centres undefined) was read as DSG3 Ab inh inactive.
For CN(c1ccc(F)cc1)S(=O)(=O)c1ccc(Cl)c(C(=O)NCC(c2ccco2)N2CCCCC2)c1 (centres undefined) the results were DSG3 Ab inh inactive.
For CC(C)CCC(CCNCc1ccccn1)c1ccc(Cl)cc1 (centres undefined) the results were DSG3 Ab inh inactive, CHT inh inactive, GPR7 antag inactive, p-CIP stab down inactive, CHT PAM inactive, T cell modulator inactive, CHT act confirm 33 and HEK293 MP dye inactive.
Screening CCCc1ncc(CN2CCCC(C(=O)Nc3ccc(-c4cccc(OC)c4)cc3)C2)cn1 (centres undefined) returned DSG3 Ab inh inactive, CHT inh inactive, GPR7 antag inactive, p-CIP stab down inactive, CHT PAM inactive and T cell modulator inactive.
CC1=Nc2ccc(C)c3nc(C)cc(c23)N1c1ccc(C)cc1 was read as DSG3 Ab inh inactive, CHT inh inactive, GPR7 antag inactive, CHT PAM 8.53, T cell modulator inactive, CHT act confirm 41.5 and HEK293 MP dye -59.8.
`COc1cccc(CN(C)C(=O)c2cccc(S(=O)(=O)Nc3cccc(C)c3)c2)c1OC` gave DSG3 Ab inh inactive.
C[C@H](CO)N1C[C@H](C)[C@H](CN(C)C(=O)c2ccccc2)OCc2cnnn2CCCC1=O was read as DSG3 Ab inh inactive.
For COc1ccc(/C=C/C(=O)NCCCc2ccccc2)cc1 the results were CHT inh inactive, GPR7 antag inactive, p-CIP stab down inactive, CHT PAM 6.6, T cell modulator inactive, CHT act confirm 38 and HEK293 MP dye inactive.
`O=S(=O)(NCCS(=O)(=O)N1CCN(c2ccc(F)cc2)CC1)c1ccccc1` gave DSG3 Ab inh inactive.
CN(CCNC(=O)c1cn(C)c2ccc(S(=O)(=O)N(C)C)cc2c1=O)CCc1ccccc1 was read as DSG3 Ab inh inactive, CHT inh inactive, GPR7 antag inactive, p-CIP stab down inactive, CHT PAM inactive, T cell modulator inactive, CHT act confirm 23 and HEK293 MP dye -26.
Screening COc1ccc(C(=O)Nc2ccncc2)cc1OC returned DSG3 Ab inh inactive, CHT inh inactive, GPR7 antag inactive, p-CIP stab down inactive, CHT PAM 8.2, T cell modulator inactive, CHT act confirm 39 and HEK293 MP dye -50.
For Cc1cc(NCCCn2ccnc2)n2nc(-c3ccc(F)cc3)cc2n1 the results were DSG3 Ab inh inactive, CHT inh inactive, GPR7 antag inactive, p-CIP stab down inactive, CHT PAM 8.02, T cell modulator inactive, CHT act confirm 41.5 and HEK293 MP dye -71.2.
COc1cc(C(=O)NC2Cc3ccccc3C2)ccc1OC1CCN(C(C)=O)CC1 was read as DSG3 Ab inh inactive, CHT inh inactive, GPR7 antag inactive, p-CIP stab down inactive, CHT PAM inactive and T cell modulator inactive.
For OC(C#CCCN1CCCCC1)(c1ccccc1)C1CCCCC1 (centres undefined) the results were DSG3 Ab inh inactive, CHT inh inactive, GPR7 antag inactive, p-CIP stab down inactive, CHT PAM 7.5, T cell modulator inactive, CHT act confirm 18 and HEK293 MP dye inactive.
